Experimental data of several laboratories.
Protocols differ between the studies behind these lines.
Read-out: enzyme activity
Action: inhibitor
RET Y791F: Proto-oncogene tyrosine-protein kinase receptor Ret (RET, Homo sapiens, UniProt P07949, Y791F)
RET: Proto-oncogene tyrosine-protein kinase receptor Ret (RET, Homo sapiens, UniProt P07949)

| Compound | target | test | setting | inhibition [%] |
| --- | --- | --- | --- | --- |
| COc1cc(-c2cc(-c3ccc(N4CCNCC4)cc3)cnc2N)cc(OC)c1OC | RET Y791F |  | 0.1 µM | 3 |
| CNC(=O)c1cc2c(Oc3ccc(NC(=O)C4(C(=O)Nc5ccc(F)cc5)CC4)cc3)ccnc2cc1OC | RET | radiometric | 1 µM | 98 |
| COc1cc2ncnc(Nc3ccc(Oc4ccccc4)c(C)c3C)c2cc1OC | Proto-oncogene tyrosine-protein kinase receptor Ret (RET, Homo sapiens, UniProt P07949, V804L) |  | 1 µM | 2 |
| C=CC(=O)Nc1cc(Nc2nccc(Nc3cc(Cl)c(F)cc3C(C)(C)O)n2)c(OC)cc1N1CC[C@@H](N(C)C)C1 | RET |  | 1 µM | 1 |
| COc1cc2nccc(Oc3ccc(NC(=O)c4c5n(n(-c6ccc(F)cc6)c4=O)CCCC5)cc3)c2cc1OC | RET |  | 0.1 µM | 15 |
| CC/C(=N\NC(=O)NCc1cccc(O)c1)c1ccc(O)c(C)c1O | RET |  | 0.1 µM | 0.2 |
| CNCc1ccc(-c2cc(-c3nc(-c4ccc(S(=O)(=O)C(C)C)cc4)cnc3N)on2)cc1 | RET |  | 2 µM | 42 |
| COc1cc2ncnc(Nc3ccc(Oc4ccccc4)cc3C)c2cc1OC | RET Y791F |  | 1 µM | 36 |
